Converted amounts (≈) assume the structure as drawn. “And” between values parts separate entries of the source, which are not always exact repeats. Equal values may be shown once.
Assays:
[1] = test system: K. pneumoniae R3934 (NDM-1); test: MIC / checkerboard assay, K. pneumoniae R3934; type: cell-based; conditions: carbapenem alone
In short: (§1)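 Carbapenem (meropenem or doripenem) MICs were determined in μg mL−1 against NDM-producing K. pneumoniae and E. coli isolates. Each was tested alone and in the presence of fixed test compound at 16 μg mL−1 (7 μM) or 32 μg mL−1 (14 μM). Fold change is the MIC with compound relative to carbapenem alone.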

[2] = test system: K. pneumoniae EN5136 (NDM-1, OXA-1, SHV); test: MIC / checkerboard assay, K. pneumoniae EN5136; type: cell-based; conditions: carbapenem alone
In short: as §1

[3] = test system: K. pneumoniae BAA2146 (NDM-1); test: MIC / checkerboard assay, K. pneumoniae BAA2146; type: cell-based; conditions: carbapenem alone
In short: as §1

K. pneumoniae R3934 = test: Time-kill kinetics of carbapenem combinations; type: cell-based; conditions: carbapenem alone (meropenem 8 μg mL^−1, doripenem 2 μg mL^−1)
In short: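 K. pneumoniae R3934 (NDM-1) was exposed to meropenem (4 or 8 μg mL−1) or doripenem (0.5 or 1 μg mL−1) with the test compound at 32 μg mL−1. Controls were untreated cultures and carbapenem alone (meropenem 8, doripenem 2 μg mL−1). Viable counts (Log CFU mL−1) were taken at 2, 4, 6 and 24 h; <50 CFU mL−1 was flagged.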

[4] = test system: clinical isolates of NDM producing K. pneumoniae and E. coli; test: Checkerboard assay, summary over NDM-producing isolates; type: cell-based; conditions: for fold decrease in the MIC value: with 16 μg mL^−1 VanNHdipi (7 μM); for fold reduction of the MIC value: with 32 μg mL^−1 VanNHdipi (14 μM), all strains
In short: as §1

[5] = test system: E. coli EN5141 (NDM-1, OXA-1); test: MIC / checkerboard assay, E. coli EN5141; type: cell-based; conditions: carbapenem alone
In short: as §1

IMP-1 = IMP-1 (Serratia marcescens, UniProt P52699); test: MBL inhibition, nitrocefin absorbance assay, IMP-1; type: biochemical
Chain of IMP-1 (P52699 19-246, looked up, species assumed): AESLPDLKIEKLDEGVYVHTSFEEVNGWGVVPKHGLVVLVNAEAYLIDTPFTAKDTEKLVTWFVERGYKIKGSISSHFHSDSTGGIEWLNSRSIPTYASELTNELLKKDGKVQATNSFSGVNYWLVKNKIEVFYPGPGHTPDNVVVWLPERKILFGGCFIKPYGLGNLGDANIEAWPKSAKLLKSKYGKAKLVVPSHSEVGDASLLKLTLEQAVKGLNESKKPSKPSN
In short: (§2)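 Absorbance inhibition assay for purified metallo-β-lactamases from a seven-enzyme panel. Nitrocefin served as substrate; enzyme hydrolysis of its β-lactam ring shifts the absorption spectrum, which is monitored by absorbance. IC50 was determined for the test compound.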

NDM-1 = NDM-1 (Klebsiella pneumoniae, UniProt C7C422); test: MBL inhibition, nitrocefin absorbance assay, NDM-1; type: biochemical
Chain of NDM-1 (C7C422 29-270, looked up): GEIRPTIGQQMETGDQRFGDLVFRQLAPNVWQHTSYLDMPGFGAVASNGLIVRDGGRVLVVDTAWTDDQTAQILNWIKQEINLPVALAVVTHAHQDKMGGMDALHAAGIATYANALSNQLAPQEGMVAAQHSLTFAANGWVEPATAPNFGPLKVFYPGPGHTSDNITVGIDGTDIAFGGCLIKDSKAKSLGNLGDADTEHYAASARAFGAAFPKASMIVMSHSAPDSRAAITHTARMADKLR
In short: as §2

B. subtilis 168 [6] = test: Physiologically effective concentration; type: cell-based, Bacillus subtilis
In short: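 B. subtilis 168 was grown to mid-log phase (OD500 0.35) and then given different concentrations of the test compound or vancomycin. The acute effect on growth was followed by optical density. The PEC is the concentration at which growth continues at a reduced rate, expressed as a multiple of the MIC.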

[7] = D-Ala-D-Lac versus D-Ala-D-Ala; cited from earlier work
B. subtilis 168 [8] = test: Cell wall biosynthesis inhibition assay; type: cell-based, Bacillus subtilis; conditions: at PEC (vancomycin 0.4 μM, VanNHdipi 0.16 μM)
[9] = test system: GFP-MinD in B. subtilis 1981; test: GFP-MinD localization; type: cell-based, Bacillus subtilis; conditions: at PEC (vancomycin 0.4 μM, VanNHdipi 0.16 μM)
[10] = test system: MRSA, methicillin-resistant S. aureus (ATCC 33591); test: MIC determination; type: cell-based; conditions: Staphylococcus aureus, ATCC33591|MRSA
[11] = test system: vancomycin-resistant strains (VRSA and VRE); test: MIC across the panel of vancomycin-resistant strains; type: cell-based, Staphylococci and Enterococci; conditions: Staphylococcus aureus
MRSA [12] = test: Time-kill kinetics against exponential phase MRSA; type: cell-based, S. aureus; conditions: at MIC (vancomycin: same across concentrations)
In short: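 Exponential-phase MRSA was exposed to the test compound or vancomycin at the MIC and higher multiples. Viable counts (Log CFU mL−1) were followed over time up to 24 h.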

[13] = test system: B. subtilis 168 newly synthesized cytosolic proteins; test: 2D gel-based proteome analysis with [35S]-methionine pulse labeling; type: cell-based, Bacillus subtilis; conditions: 10 min
In short: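 B. subtilis 168 cultures grown to OD500 0.35 were exposed for 10 min to the test compound or vancomycin at the physiologically effective concentration. Newly synthesised cytosolic proteins were pulse-labelled with [35S]-methionine, separated by 2D gel electrophoresis and compared with untreated cells by false-colour overlay (treated red, control green). Proteins were identified by LC-MS; regulation factor is the treated/control ratio.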

MRSA [14] = test: Antagonization assay with N,N'-diacetyl-L-Lys-D-Ala-D-Ala; type: cell-based, S. aureus; conditions: Staphylococcus aureus, read-out: MIC in the presence of KAA
In short: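 Test compound or vancomycin was pre-incubated with N,N'-diacetyl-L-Lys-D-Ala-D-Ala (KAA) before being added to the MRSA suspension for MIC determination. MIC in the presence of KAA was compared with that without KAA.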

MRSA ATCC 33591 biofilms = test: Activity against mature biofilms of MRSA; type: cell-based, S. aureus; conditions: 20 μM, 24 h
B. subtilis = test: MIC determination against B. subtilis; type: cell-based; conditions: Bacillus subtilis
NDM-1 and VIM-2 = conditions: cited from earlier work
VIM-1 and IMP-1 = conditions: cited from earlier work

`C[C@@H](O)[C@H]1C(=O)N2C(C(=O)O)=C(S[C@@H]3CN[C@H](C(=O)N(C)C)C3)[C@H](C)[C@H]12` [Meropenem] showed an MIC of carbapenem [1] of 64 µg/mL, an MIC of carbapenem [2] of 8 µg/mL and an MIC of carbapenem [3] of 8 µg/mL. The growth inhibition (K. pneumoniae R3934) was “did not show any growth inhibition”, the MIC [4] was 0.06 to 4 µg/mL and the “fold decrease in the MIC value” ([4]; NDM-1 expressing K. pneumoniae strains) was 2-8 fold. The “fold reduction of the MIC value” [4] was 16–32 fold and the MIC of carbapenem [5] was 2 µg/mL.

In the case of `C[C@@H](O)[C@H]1C(=O)N2C(C(=O)O)=C(S[C@@H]3CN[C@H](CNS(N)(=O)=O)C3)[C@H](C)[C@H]12` [Doripenem], the MIC of carbapenem [1] is reported as 16 µg/mL, the MIC of carbapenem [2] is reported as 8 µg/mL and the MIC of carbapenem [3] is reported as 16 µg/mL. For the same molecule, the growth inhibition (K. pneumoniae R3934) was “no growth inhibition”, the MIC [4] was 0.06 to 4 µg/mL and the “fold decrease in the MIC value” ([4]; NDM producing K. pneumoniae and E. coli) was 4-16 fold. The “fold reduction of the MIC value” [4] was 16–32 fold and the MIC of carbapenem [5] was 8 µg/mL.

Work on `c1ccc(CNCc2ccccn2)nc1` [BPYA, bis(pyridin-2-ylmethyl)amine] yielded an IC50 (IMP-1) greater than 40 µM and an IC50 (NDM-1) of 1.2 µM.

In the case of `CN[C@H](CC(C)C)C(=O)N[C@H]1C(=O)N[C@@H](CC(N)=O)C(=O)N[C@H]2C(=O)N[C@H]3C(=O)N[C@H](C(=O)N[C@H](C(=O)O)c4cc(O)cc(O)c4-c4cc3ccc4O)[C@H](O)c3ccc(c(Cl)c3)Oc3cc2cc(c3O[C@@H]2O[C@H](CO)[C@@H](O)[C@H](O)[C@H]2O[C@H]2C[C@](C)(N)[C@H](O)[C@H](C)O2)Oc2ccc(cc2Cl)[C@H]1O` [Vancomycin], the “PEC as multiple of MIC” value (B. subtilis 168 [6]; added at OD500 0.35) is listed as 2 × MIC, the “physiologically effective concentration (PEC), growth retardation” value (B. subtilis 168 [6]; added at OD500 0.35 (mid-log phase)) is listed as 0.4 μM and the “fold reduction in binding affinity” value [7] is listed as 1000 fold. For the same molecule, the “inhibition of cell wall biosynthesis (bubbles on cell surface)” value (B. subtilis 168 [8]) was “Bubble-like formations were observed”, the MinD delocalization [9] was “did not elicit any MinD protein delocalization” and the MIC [10] was 0.6 µM (≈ 0.87 µg/mL). The MIC [11] was > 346 µM and > 512 µg/mL, the “time to complete eradication” value (MRSA [12]) was 24 h and the “Regulation factor (treated/control), CysC” value ([13]; at PEC (vancomycin 0.4 μM, VanNHdipi 0.16 μM)) was 2.3 ± 0.1. For the same molecule, the “Regulation factor (treated/control), GsaB” value ([13]; at PEC) was 2.8 ± 0.4, the “Regulation factor (treated/control), Hom” value ([13]; at PEC) was 5.0 ± 3.8 and the “Regulation factor (treated/control), LysA” value ([13]; at PEC) was 2.7 ± 0.3. For the same molecule, the “Regulation factor (treated/control), MtnE” value ([13]; at PEC) was 2.4 ± 0.3, the “Regulation factor (treated/control), MurF” value ([13]; at PEC) was 4.1 ± 1.6 and the “Regulation factor (treated/control), NfrA” value ([13]; at PEC) was 3.3 ± 0.2. For the same molecule, the “Regulation factor (treated/control), RpsB” value ([13]; at PEC) was 2.7 ± 0.3, the “Regulation factor (treated/control), SdhA” value ([13]; at PEC) was 3.3 ± 1 and the “Regulation factor (treated/control), ThiG” value ([13]; at PEC) was 2.5 ± 0.1. For the same molecule, the “Regulation factor (treated/control), Udk” value ([13]; at PEC) was 3.1 ± 0.5, the “Regulation factor (treated/control), YceC” value ([13]; at PEC) was 3.7 ± 0.9 and the “Regulation factor (treated/control), YoxD” value ([13]; at PEC) was 2.9 ± 0.1. For the same molecule, the “Regulation factor (treated/control), YpuA” value ([13]; at PEC) was 4.4 ± 0.3, the “Regulation factor (treated/control), YqiG” value ([13]; at PEC) was 5.2 ± 1.3 and the “Regulation factor (treated/control), YtrB” value ([13]; at PEC) was 4.8 ± 0.5. The “Regulation factor (treated/control), YtrE.2” value ([13]; at PEC) was 18.2 ± 8.98, the MIC (MRSA [14]) was greater than 30 µM and the “reduction in cell viability within the biofilms” value (MRSA ATCC 33591 biofilms) was “minimal activity”. It also gave an MIC (B. subtilis) of 0.2 µM (≈ 0.29 µg/mL).

In the case of `O=C(O)c1ncsc1NS(=O)(=O)c1cccnc1` [ANT431], the inhibitory activity (NDM-1 and VIM-2) is listed as “sub-micromolar” and the “fold less active than against NDM-1 and VIM-2” value (VIM-1 and IMP-1) is listed as “at least 20 fold”.

Source: article PMC11409854 (Chemical Science, 2024)
